Where a SMILES comes first, the peptide text is derived from it. [ ]: non-standard residue; d: D form. F2Pmp = N[C@@H](Cc1ccc(C(F)(F)P(=O)(O)O)cc1)C(=O)O; Pmp = N[C@@H](Cc1ccc(CP(=O)(O)O)cc1)C(=O)O; pY = N[C@@H](Cc1ccc(OP(=O)(O)O)cc1)C(=O)O; Nle = CCCC[C@H](N)C(=O)O

Sequence of Proto-oncogene tyrosine-protein kinase Src (P12931 2-536 limits assumed): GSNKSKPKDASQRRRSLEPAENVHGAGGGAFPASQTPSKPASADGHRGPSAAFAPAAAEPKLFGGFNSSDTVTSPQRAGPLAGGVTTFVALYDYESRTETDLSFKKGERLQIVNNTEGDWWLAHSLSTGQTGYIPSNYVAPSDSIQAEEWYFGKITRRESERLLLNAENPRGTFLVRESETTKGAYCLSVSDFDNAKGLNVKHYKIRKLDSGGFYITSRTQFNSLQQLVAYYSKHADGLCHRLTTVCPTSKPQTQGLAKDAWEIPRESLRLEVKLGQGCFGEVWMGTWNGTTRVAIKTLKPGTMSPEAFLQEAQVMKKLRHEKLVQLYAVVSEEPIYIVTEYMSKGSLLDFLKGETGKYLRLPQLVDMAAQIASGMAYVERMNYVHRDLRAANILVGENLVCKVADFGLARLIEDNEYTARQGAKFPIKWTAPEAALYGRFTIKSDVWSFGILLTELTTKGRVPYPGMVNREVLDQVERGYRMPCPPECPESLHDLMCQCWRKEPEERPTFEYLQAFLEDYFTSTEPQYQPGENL
Sequence of Tyrosine-protein kinase ABL1 (Homo sapiens) (P00519 whole entry, the tested form may be a part): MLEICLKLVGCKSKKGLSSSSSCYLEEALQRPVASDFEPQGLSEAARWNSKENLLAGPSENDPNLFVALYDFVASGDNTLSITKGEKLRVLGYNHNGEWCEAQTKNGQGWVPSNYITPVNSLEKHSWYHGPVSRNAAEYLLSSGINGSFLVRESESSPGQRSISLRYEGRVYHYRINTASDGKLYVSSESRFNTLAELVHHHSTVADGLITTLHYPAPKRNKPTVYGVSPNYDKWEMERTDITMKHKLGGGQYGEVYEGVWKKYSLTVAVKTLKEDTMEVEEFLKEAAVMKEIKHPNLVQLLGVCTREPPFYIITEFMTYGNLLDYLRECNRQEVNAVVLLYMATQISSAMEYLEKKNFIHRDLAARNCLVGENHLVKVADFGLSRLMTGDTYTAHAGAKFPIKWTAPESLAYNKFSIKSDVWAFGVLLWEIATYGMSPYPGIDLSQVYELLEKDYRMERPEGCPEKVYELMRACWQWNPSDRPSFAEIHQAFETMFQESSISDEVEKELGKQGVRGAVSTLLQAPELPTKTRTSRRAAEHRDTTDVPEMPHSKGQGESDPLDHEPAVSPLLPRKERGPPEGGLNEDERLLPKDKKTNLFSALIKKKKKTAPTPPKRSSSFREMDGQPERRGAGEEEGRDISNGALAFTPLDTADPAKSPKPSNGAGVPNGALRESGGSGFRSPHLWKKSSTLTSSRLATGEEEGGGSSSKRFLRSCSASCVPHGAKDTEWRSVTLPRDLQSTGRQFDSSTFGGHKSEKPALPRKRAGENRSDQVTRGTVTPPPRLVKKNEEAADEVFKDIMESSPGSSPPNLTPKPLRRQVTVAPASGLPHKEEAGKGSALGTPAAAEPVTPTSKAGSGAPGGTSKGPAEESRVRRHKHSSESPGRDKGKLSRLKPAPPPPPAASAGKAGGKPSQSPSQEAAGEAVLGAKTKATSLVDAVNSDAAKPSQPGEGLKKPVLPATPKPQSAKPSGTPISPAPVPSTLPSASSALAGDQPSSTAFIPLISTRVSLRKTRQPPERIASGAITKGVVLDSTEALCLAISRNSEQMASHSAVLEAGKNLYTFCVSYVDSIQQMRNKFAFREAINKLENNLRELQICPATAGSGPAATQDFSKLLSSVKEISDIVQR

Test system in one assay: not listed separately
In words: Binding affinity against p85 C-terminal SH2 domain to platelet-derived growth factor receptor beta using [35S]GST as radioligand.
Details: not given
Put shortly: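 Recombinant [35S]-labelled GST-p85 C-terminal SH2 fusion (E. coli, IPTG 1 mM, trans-35S label) binding to bead-bound Sf9-expressed PDGF-β receptor tyrosine kinase domain, prephosphorylated with 1 mM ATP, 10 mM MnCl2, 5 mM MgCl2.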
Broadly, the IC50 is the concentration needed to halve the response being measured. Read a low IC50 as higher potency. With `CCCCN(CCCC)C(=O)[C@@H](C)NC(=O)[C@@H](NC(=O)[C@H](Cc1ccc(OP(=O)(O)O)cc1)NC(C)=O)C(C)C`, the IC50 was 478 nM.

As to `CCCCCN(CCCCC)C(=O)[C@H](C)NC(=O)[C@@H](NC(=O)[C@H](Cc1ccc(C(F)(F)P(=O)(O)O)cc1)NC(C)=O)C(C)C`, the IC50 was found to be 372 nM.

Regarding `CC(=O)N[C@@H](Cc1ccc(OP(=O)(O)O)cc1)C(=O)N[C@H](C(=O)N[C@H](C)C(=O)NCCC1CCCCC1)C(C)C`, the IC50 came out at 19000 nM.

The compound `CC(=O)N[C@@H](Cc1ccc(OP(=O)(O)O)cc1)C(=O)N[C@H](C(=O)N[C@@H](C)C(=O)NCCC1CCCCC1)C(C)C` showed an IC50 of more than 100000 nM.

Take `CCCCN(CC(N)=O)C(=O)[C@@H](C)NC(=O)[C@@H](NC(=O)[C@H](Cc1ccc(OP(=O)(O)O)cc1)NC(C)=O)C(C)C`: the 50% inhibitory concentration (IC50) was found to be 2500 nM.

Compound `CCCCCNC(=O)[C@H](C)NC(=O)[C@@H](NC(=O)[C@H](Cc1ccc(OP(=O)(O)O)cc1)NC(C)=O)C(C)C` gave an IC50 of 16100 nM.

The compound `CCCCCCCCN(CCCCCCCC)C(=O)[C@H](C)NC(=O)[C@@H](NC(=O)[C@H](Cc1ccc(OP(=O)(O)O)cc1)NC(C)=O)C(C)C` gave a half-maximal inhibitory concentration (IC50) of 3470 nM.

As to `CCCCCCN(CCCCCC)C(=O)[C@@H](C)NC(=O)[C@@H](NC(=O)[C@H](Cc1ccc(OP(=O)(O)O)cc1)NC(C)=O)C(C)C`, the IC50 turned out to be 76 nM.

The compound `CCCCCN(CCCCC)C(=O)[C@@H](C)NC(=O)[C@@H](NC(=O)[C@H](Cc1ccc(OP(=O)(O)O)cc1)NC(C)=O)C(C)C` displayed an IC50 of 220 nM.

Compound `CCCCN(CCCC)C(=O)[C@H](C)NC(=O)[C@@H](NC(=O)[C@H](Cc1ccc(OP(=O)(O)O)cc1)NC(C)=O)C(C)C` showed an IC50 of 5700 nM.

With `CCCCCCN(CCCCCC)C(=O)[C@H](C)NC(=O)[C@@H](NC(=O)[C@H](Cc1ccc(C(F)(F)P(=O)(O)O)cc1)NC(C)=O)C(C)C`, the IC50 came out at 446 nM.

`CC(=O)N[C@@H](Cc1ccc(OP(=O)(O)O)cc1)C(=O)N[C@H](C(=O)N[C@@H](C)C(=O)NCCc1ccccc1)C(C)C` came in with an IC50 of more than 100000 nM.

The compound `CCCCCN(CCCCC)C(=O)[C@H](C)NC(=O)[C@@H](NC(=O)[C@H](Cc1ccc(OP(=O)(O)O)cc1)NC(C)=O)C(C)C` returned an IC50 of 3320 nM.

Compound `CCCCCCN(CCCCCC)C(=O)[C@H](C)NC(=O)[C@@H](NC(=O)[C@H](Cc1ccc(OP(=O)(O)O)cc1)NC(C)=O)C(C)C` gave an IC50 of 2500 nM.

Consider `CC(=O)N[C@@H](Cc1ccc(OP(=O)(O)O)cc1)C(=O)N[C@H](C(=O)N[C@H](C)C(=O)NCCc1ccccc1)C(C)C`, for which the IC50 turned out to be 37600 nM.

As to `CSCC[C@H](NC(=O)[C@@H]1CCCN1C(=O)[C@@H](NC(=O)[C@H](Cc1ccc(C(F)(F)P(=O)(O)O)cc1)NC(C)=O)C(C)C)C(N)=O` (Ac-[F2Pmp]VPM-NH2), the 50% inhibitory concentration (IC50) was found to be 1450 nM.

In turn, `CSCC[C@H](NC(=O)[C@@H]1CCCN1C(=O)[C@@H](NC(=O)[C@H](Cc1ccc(OP(=O)(O)O)cc1)NC(C)=O)C(C)C)C(N)=O` (Ac-[pY]VPM-NH2) gave an IC50 of 264 nM.

Regarding `CSCC[C@H](NC(=O)[C@@H]1CCCN1C(=O)[C@@H](NC(=O)[C@H](Cc1ccc(OP(=O)(O)O)cc1)NC(C)=O)C(C)C)C(=O)N[C@@H](CC(C)C)C(N)=O` (Ac-[pY]VPML-NH2), the IC50 amounted to 160 nM.

The compound `CSCC[C@H](NC(=O)[C@@H]1CCCN1C(=O)[C@@H](NC(=O)[C@H](Cc1ccc(OP(=O)(O)O)cc1)NC(C)=O)C(C)C)C(=O)N[C@@H](CC(C)C)C(=O)O` (Ac-[pY]VPML-OH) displayed an IC50 of 180 nM.

Compound `CSCC[C@H](NC(=O)[C@@H]1CCCN1C(=O)[C@@H](NC(=O)[C@@H](N)Cc1ccc(C(F)(F)P(=O)(O)O)cc1)C(C)C)C(=O)N[C@@H](CC(C)C)C(=O)O` (H-[F2Pmp]VPML-OH) yielded an IC50 of 945 nM.

With `CSCC[C@H](NC(=O)[C@@H]1CCCN1C(=O)[C@@H](NC(=O)[C@@H](N)Cc1ccc(CP(=O)(O)O)cc1)C(C)C)C(=O)N[C@@H](CC(C)C)C(=O)O` (H-[Pmp]VPML-OH), the IC50 stood at 8700 nM.

In the case of `CSCC[C@H](NC(=O)[C@H](CC(=O)O)NC(=O)[C@H](CCSC)NC(=O)[C@@H](N)Cc1ccc(OP(=O)(O)O)cc1)C(=O)N[C@@H](CO)C(=O)O` (H-[pY]MDMS-OH), the IC50 is 520 nM.

Take `CSCC[C@H](NC(=O)[C@@H]1CCCN1C(=O)[C@@H](NC(=O)[C@@H](N)Cc1ccc(OP(=O)(O)O)cc1)C(C)C)C(N)=O` (H-[pY]VPM-NH2): the IC50 amounted to 485 nM.

The compound `CSCC[C@H](NC(=O)[C@@H]1CCCN1C(=O)[C@@H](NC(=O)[C@@H](N)Cc1ccc(OP(=O)(O)O)cc1)C(C)C)C(=O)O` (H-[pY]VPM-OH) yielded an IC50 of 6850 nM.

With `CSCC[C@H](NC(=O)[C@@H]1CCCN1C(=O)[C@@H](NC(=O)[C@@H](N)Cc1ccc(OP(=O)(O)O)cc1)C(C)C)C(=O)N[C@@H](CC(C)C)C(N)=O` (H-[pY]VPML-NH2), the IC50 came out at 400 nM.

For `CSCC[C@H](NC(=O)[C@@H]1CCCN1C(=O)[C@@H](NC(=O)[C@@H](N)Cc1ccc(OP(=O)(O)O)cc1)C(C)C)C(=O)N[C@@H](CC(C)C)C(=O)O` (H-[pY]VPML-OH), the IC50 came to 445 nM.

As to `CCCC[C@H](NC(=O)[C@@H]1CCCN1C(=O)[C@@H](NC(=O)[C@@H](N)Cc1ccc(OP(=O)(O)O)cc1)C(C)C)C(=O)N[C@@H](CC(C)C)C(=O)O` (H-[pY]VP[Nle]L-OH), the IC50 came out at 1360 nM.

Compound `CCCCCNC(=O)C(C)NC(=O)[C@@H](NC(=O)[C@H](Cc1ccc(OP(=O)(O)O)cc1)NC(C)=O)C(C)C` (single isomer, unassigned) had an IC50 of 4560 nM.

A further assay concerns the target Proto-oncogene tyrosine-protein kinase Src (Homo sapiens, UniProt P12931). In words: Affinity for SH2 domain of src in Sf9 insect cells.
Details: not given
`CSCC[C@H](NC(=O)[C@@H]1CCCN1C(=O)[C@@H](NC(=O)[C@H](Cc1ccc(OP(=O)(O)O)cc1)NC(C)=O)C(C)C)C(=O)N[C@@H](CC(C)C)C(=O)O` (Ac-[pY]VPML-OH) registered an IC50 of 5900 nM.

In the case of `CSCC[C@H](NC(=O)[C@@H]1CCCN1C(=O)[C@@H](NC(=O)[C@@H](N)Cc1ccc(OP(=O)(O)O)cc1)C(C)C)C(=O)N[C@@H](CC(C)C)C(=O)O` (H-[pY]VPML-OH), the IC50 stood at 12700 nM.

The compound `CCCC[C@H](NC(=O)[C@@H]1CCCN1C(=O)[C@@H](NC(=O)[C@@H](N)Cc1ccc(OP(=O)(O)O)cc1)C(C)C)C(=O)N[C@@H](CC(C)C)C(=O)O` (H-[pY]VP[Nle]L-OH) displayed an IC50 of more than 10000 nM.

The next assay has as its target Tyrosine-protein kinase ABL1 (Homo sapiens) (UniProt P00519). In words: Affinity for SH2 domain of abl expressed in Sf9 insect cells. Particulars: concentration not given here.
Usually inhibition stands for the change of the read-out against control, counted positive when it falls. For the compound `CSCC[C@H](NC(=O)[C@@H]1CCCN1C(=O)[C@@H](NC(=O)[C@@H](N)Cc1ccc(OP(=O)(O)O)cc1)C(C)C)C(=O)N[C@@H](CC(C)C)C(=O)O` (H-[pY]VPML-OH), the inhibition came out at 60%.

For the origin of these results see ChEMBL document CHEMBL1131295, “Design of peptidomimetics that inhibit the association of phosphatidylinositol 3-kinase with platelet-derived growth factor-beta receptor and possess cellular activity” (J Med Chem, 1998).
